According to ChEMBL document CHEMBL5036308, “Chiral Alkyl Groups at Position 3(1') of Pyropheophorbide-a Specify Uptake and Retention by Tumor Cells and Are Essential for Effective Photodynamic Therapy” (J Med Chem, 2021):
Active and inactive are the calls of the source. The calls are words filed in the database; no cut-off is given here.

Experiments:
FaDu-124 = test: Binding affinity to human FaDu-124 cell membrane surface measured at 1600 nM incubated for 30 mins at 0 degC; format: tissue-based
Outline: (§1)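 FaDu-124 cells, 30 min on ice in serum-free DMEM with 1600 nM PS, then cell-associated fluorescence imaged. For diffusion into cells, cultures were then held 30 min at 37°C in fresh serum-free medium and imaged again.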

[1] = Drug uptake in human HN-143 T-EC cells assessed as drug retention at 1600 nM incubated for 24 hrs in presence of 10% fetal bovine serum measured after 72 hrs chase period by fluorescent microscopy imaging based analysis; format: ADME, cell-based; conditions: 1.6 µM
Outline: (§2)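 Cells incubated 24 h in medium with 10% serum and 1600 nM PS, then chased in PS-free medium for up to 72 h with daily medium changes. Cellular PS was measured daily by fluorescence microscopy; net fluorescence intensity per full image frame was quantified in arbitrary units.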

[2] = Drug uptake in human FaDu-124 cell membrane assessed as drug internalization at 1600 nM incubated for 30 mins at 37 degC; format: ADME, cell-based; conditions: fadu-124, 0.5 h, 1.6 µM; outline: as §1
[3] = Drug uptake in tissue cultured human TEC1-2 cells assessed as drug retention at 1600 nM incubated for 24 hrs in presence of 10% fetal bovine serum measured after 24 hrs chase period by fluorescent microscopy; format: ADME, tissue-based; conditions: tec1-2, 24 h, 1.6 µM
[4] = Drug uptake in human HN-143 T-EC cells assessed as slow release by measuring drug retention at 1600 nM incubated for 24 hrs in presence of 10% fetal bovine serum measured after 48 hrs chase period by fluorescent microscopy imaging based analysis; format: ADME, cell-based; conditions: 1.6 µM; outline: as §2
[5] = Drug uptake in human HN-143-T-EC cells assessed as drug retention in mitochondria measured after 72 hrs chase period by fluorescent microscopy; format: ADME
[6] = Drug uptake in human HN-143 T-EC cells assessed as drug retention at 1600 nM incubated for 24 hrs in presence of 10% fetal bovine by fluorescent microscopy imaging based analysis; format: ADME, cell-based; conditions: 1.6 µM; outline: as §2
[7] = Photoreactivation in human TEC21 cells assessed as STAT3cross-linking in presence of 10% fetal bovine serum under 665 nm light for 9 mins measured after 24 hrs by immune blot analysis; format: cell-based; conditions: tec-21, 0.15 h
Outline: (§3)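 TEC-21 cells (p 8) treated 24 h in RPMI + 10% FBS with PS, imaged, chased 48 h in RPMI + 10% FBS, then irradiated 9 min with 665 nm light (6 mW/cm²). Cells were extracted immediately and immunoblotted for STAT3 crosslinking, EGFR and phospho-p38 MAPK.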

[8] = Lipophilicity, logP of the compound; format: physicochemical; conditions: octanol/water
[9] = Drug uptake in tissue cultured human TEC1-2 cells assessed as drug retention at 1600 nM incubated for 24 hrs in presence of 10% fetal bovine serum measured after 48 hrs chase period by fluorescent microscopy; format: ADME, tissue-based; conditions: tec1-2, 24 h, 1.6 µM
[10] = Photoreactivation in human TEC21 cells in presence of 10% fetal bovine serum under 665 nm light for 9 mins measured after 24 hrs by immune blot analysis; format: cell-based; conditions: tec-21, 24 h; outline: as §3
[11] = Drug uptake in human HN-143-T-EC cells assessed as drug retention in endoplasmic reticulum measured after 72 hrs by fluorescent microscopy; format: ADME, cell-based
[12] = Drug uptake in human HN-143 T-EC cells assessed as drug retention at 1600 nM incubated for 24 hrs in presence of 10% fetal bovine serum measured after 48 hrs chase period by fluorescent microscopy imaging based analysis; format: ADME, cell-based; conditions: 1.6 µM; outline: as §2
[13] = Drug uptake in human HN-85 T-EC cells assessed as drug retention at 1600 nM incubated for 24 hrs in presence of 10% fetal bovine serum measured after 24 hrs chase period by fluorescent microscopy; format: ADME, cell-based; conditions: 1.6 µM
[14] = Drug uptake in human HNT1 cells assessed as drug retention at 1600 nM incubated for 24 hrs in presence of 10% fetal bovine serum measured after 24 hrs chase period by fluorescent microscopy; format: ADME, cell-based; conditions: hnt1, 24 h, 1.6 µM
HN-143 T-EC = test: Binding affinity to human HN-143 T-EC cell membrane surface measured at 1600 nM incubated for 30 min; format: tissue-based
[15] = Solubility of the compound; format: physicochemical
[16] = Photoreactivation in human HN-85 T-EC cells at 100 to 400 nM in presence of 10% fetal bovine serum under 3 J/cm^2 light for 9 mins measured after 24 hrs by Western blotting analysis; conditions: 0.15 h, 0.4 µM

For CCCCCCSC(C)c1c(C)c2cc3nc(c4c5[nH]c(cc6nc(cc1[nH]2)C(C)=C6CC)c(C)c5C(=O)C4)[C@@H](CCC(=O)OC)C3C (stereo partly drawn), which Activity (FaDu-124) is on record?
The Activity was “Active”.

And the Drug uptake [1]?
Its Drug uptake is “Active”.

What about the Drug uptake [2] of the same compound?
The Drug uptake was “Active”.

For CCCCOC(CCC)c1c(C)c2cc3nc(c4c5[nH]c(cc6nc(cc1[nH]2)C(C)=C6CC)c(C)c5C(=O)C4)[C@@H](CCC(=O)O)C3C (stereo partly drawn), which Drug uptake [3] is on record?
The Drug uptake was “Active”.

And the Drug uptake [4]?
Its Drug uptake is “Active”.

And the Drug uptake [5]?
The Drug uptake was “Active”.

What about the Drug uptake [6] of the same compound?
Its Drug uptake is “Active”.

What about the Activity [7] of the same compound?
Its Activity is 3.1%.

What about the logP [8] of the same compound?
The logP was 6.56.

And the Drug uptake [9]?
The Drug uptake was “Active”.

What about the Drug metabolism [10] of the same compound?
Its Drug metabolism is “Metabolite_Detected”.

What about the Drug uptake [1] of the same compound?
The Drug uptake was “Active”.

And the Drug uptake [11]?
Its Drug uptake is “Active”.

What about the Drug uptake [12] of the same compound?
Its Drug uptake is “Active”.

Which Drug uptake [5] does the source give for CCCCCCOC(CCC)c1c(C)c2cc3nc(c4c5[nH]c(cc6nc(cc1[nH]2)C(C)=C6CC)c(C)c5C(=O)C4)[C@@H](CCC(=O)OC)C3C (stereo partly drawn) here?
Its Drug uptake is “Active”.

And the Drug uptake [1]?
Its Drug uptake is “Active”.

And the Drug uptake [11]?
Its Drug uptake is “Active”.

With CCCCOC(CCC)c1c(C)c2cc3nc(c4c5[nH]c(cc6nc(cc1[nH]2)C(C)=C6CC)c(C)c5C(=O)C4)[C@@H](CCC(=O)OC)C3C (stereo partly drawn) as the compound, how does the Drug uptake [5] read?
Its Drug uptake is “Active”.

What about the Drug uptake [1] of the same compound?
The Drug uptake was “Active”.

What about the Drug uptake [11] of the same compound?
Its Drug uptake is “Active”.

Which Drug uptake [5] does the source give for CCCCC(C)OC(C)c1c(C)c2cc3nc(c4c5[nH]c(cc6nc(cc1[nH]2)C(C)=C6CC)c(C)c5C(=O)C4)[C@@H](CCC(=O)O)C3C (stereo partly drawn) here?
Its Drug uptake is “Active”.

And the Drug uptake [13]?
The Drug uptake was “Not Active”.

And the Drug uptake [6]?
The Drug uptake was “Active”.

What about the Drug uptake [14] of the same compound?
Its Drug uptake is “Active”.

What about the Activity (HN-143 T-EC) of the same compound?
Its Activity is “Active”.

And the Drug uptake [1]?
The Drug uptake was “Active”.

And the Drug uptake [11]?
Its Drug uptake is “Active”.

Which Drug uptake [6] does the source give for CCCCCCCCc1c(C)c2cc3nc(c4c5[nH]c(cc6nc(cc1[nH]2)C(C)=C6CC)c(C)c5C(=O)C4)[C@@H](CCC(=O)O)C3C (stereo partly drawn) here?
The Drug uptake was “Not Active”.

And the Drug uptake [1]?
Its Drug uptake is “Active”.

What about the solubility [15] of the same compound?
The solubility was “Soluble”.

With CCCCC(C)OCc1c(C)c2cc3nc(c4c5[nH]c(cc6nc(cc1[nH]2)C(C)=C6CC)c(C)c5C(=O)C4)[C@@H](CCC(=O)O)C3C (stereo partly drawn) as the compound, how does the Drug uptake [6] read?
Its Drug uptake is “Active”.

What about the Activity [7] of the same compound?
The Activity was 0.2%.

What about the Drug uptake [14] of the same compound?
Its Drug uptake is “Active”.

What about the Activity (HN-143 T-EC) of the same compound?
Its Activity is “Active”.

And the Drug metabolism [10]?
Its Drug metabolism is “Metabolite_Detected”.

What about the Drug uptake [1] of the same compound?
Its Drug uptake is “Active”.

Which Activity (HN-143 T-EC) does the source give for CCCCCCOCc1c(C)c2cc3nc(c4c5[nH]c(cc6nc(cc1[nH]2)C(C)=C6CC)c(C)c5C(=O)C4)[C@@H](CCC(=O)O)C3C (stereo partly drawn) here?
The Activity was “Active”.

For CCCCC(C)OC(C)c1c(C)c2cc3nc(c4c5[nH]c(cc6nc(cc1[nH]2)C(C)=C6CC)c(C)c5C(=O)C4)[C@@H](CCC(=O)OC)C3C (stereo partly drawn), which Drug uptake [4] is on record?
Its Drug uptake is “Active”.

And the Drug uptake [5]?
The Drug uptake was “Active”.

And the Drug uptake [13]?
Its Drug uptake is “Not Active”.

What about the Drug metabolism [16] of the same compound?
Its Drug metabolism is “Metabolite_Detected”.

And the Drug uptake [1]?
Its Drug uptake is “Active”.

What about the Drug uptake [11] of the same compound?
The Drug uptake was “Active”.
